Measured values pooled from the literature.
Protocols differ between the studies behind these lines.
PGR: Progesterone receptor (PGR, Homo sapiens, UniProt P06401)
ADRB3: Beta-3 adrenergic receptor (ADRB3, Homo sapiens, UniProt P13945)

Compound	target	read-out	action	method	concentration	inhibition
CC(C)C[C@H](NC(=O)[C@H](Cc1ccccc1)NC(=O)c1cnccn1)B(O)O	Lysosomal Pro-X carboxypeptidase (PRCP, Homo sapiens, UniProt P42785)	enzyme activity	inhibitor	–	33 µM	77.9%
COc1ccc2[nH]c(C(O)c3ccc(Cl)cc3)c(CCNC(C)=O)c2c1 (centres unmarked)	Calmodulin-1 (CALM1, Homo sapiens, UniProt P0DP23)	enzyme activity	inhibitor	–	50 µM	40 to 50%
Cn1cc(-c2cc(F)cc(N3CCn4c(cc5c4CCCC5)C3=O)c2CO)cc(Nc2ccc(N3CCN(C4COC4)CC3)cn2)c1=O	Tyrosine-protein kinase Tec (TEC, Homo sapiens, UniProt P42680)	enzyme activity	inhibitor	–	0.1 µM	-3%
O=C(Nc1cccnn1)N1CCN([C@@H]2CCOc3cc(C(F)(F)F)ccc32)CC1	Prostaglandin E2 receptor EP2 subtype (PTGER2, Homo sapiens, UniProt P43116)	cell-free assay	–	–	20 µM	-13%
COc1ccc(N=Nc2ccc3[nH]cc(CCN(C)C)c3c2)cc1	5-hydroxytryptamine receptor 4 (HTR4, Homo sapiens, UniProt Q13639)	ligand displacement	–	radioligand	10 µM	< 50%
COc1ccc(S(=O)(=O)N2CCCCC2)cc1C	PGR	ligand displacement	–	radioligand	10 µM	< 30%
c1ccc(C(NCCNC(c2ccccc2)c2ccccc2)c2ccccc2)cc1	ADRB3	cell-free assay	–	–	10 µM	59%
C#Cc1n[nH]c2c(-c3cn([C@@H](C)c4ccccc4)c(=O)[nH]c3=O)cc(F)cc12	Dual specificity protein kinase CLK2 (CLK2, Homo sapiens, UniProt P49760)	enzyme activity	inhibitor	–	0.1 µM	3.8%
CN(C)C(=O)COC(=O)Cc1ccc(OC(=O)c2ccc(NC(=N)N)cc2)cc1	Collagenase 3 (MMP13, Homo sapiens, UniProt P45452)	enzyme activity	inhibitor	–	10 µM	24%
COCc1c(-c2cc3cc(C)cc(OC)c3s2)c2c(N)ncnn2c1CN1CCNC(=O)C1	ADRB3	ligand displacement	–	radioligand	10 µM	9%
C#Cc1n[nH]c2c(-c3cn([C@@H](C)c4ccccn4)c(=O)[nH]c3=O)cc(F)cc12	Serine/threonine-protein kinase Sgk1 (SGK1, Homo sapiens, UniProt O00141)	enzyme activity	inhibitor	–	0.1 µM	-0.7%
C[C@H](C(=O)N[C@H]1COc2ccccc2[C@@H]1S(C)(=O)=O)c1ccc(F)cc1	Adenosine receptor A2b (ADORA2B, Homo sapiens, UniProt P29275)	cell-free assay	–	–	10 µM	9%
CN(CCN1CCC(OC(=O)Nc2ccccc2-c2ccccc2)CC1)C(=O)c1ccc(CN2CCC(C(N)=O)CC2)cc1	PGR	ligand displacement	–	radioligand	1 µM	0%
COc1cc(Nc2ncc(F)c(Nc3ccc4c(n3)NC(=O)C(C)(C)O4)n2)cc(OC)c1OC	Calcium/calmodulin-dependent protein kinase type II subunit gamma (CAMK2G, Homo sapiens, UniProt Q13555)	binding	–	competition with immobilised ligand	10 µM	47%
